KCNK9 block: inhibitors of human KCNK9 two-pore domain potassium channel | B-score at 10 µM | Q9NPC2 | HEK293 KCNK9, FluxOR thallium flux fluorescence; hits give low values | 310,000 compounds, 1.2% hits;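 active = ratio B-score over 3 SD below the library mean, with starting fluorescence within 5 SD of its mean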;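 also: negative B-score means less thallium flux so channel inhibition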
hERG rescue: shields human hERG channel from block by proarrhythmic agents | Q12809 | CHO-hERG, FluxOR thallium flux, dofetilide IC70 present | activation (rescue from dofetilide block), less the hit threshold, % at 10 µM | 310,000 compounds, 0.51% hits | AID 1511;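 active = activation above the mean of controls blocked by dofetilide plus 5 SD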;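 also: thallium influx through hERG after potassium depolarization seen as dye fluorescence rise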
Kir21 inh: Kir2.1 (mouse) channel inhibition; 310,000 compounds, 0.85% hits; AID 1672; HEK293-Kir2.1, FluxOR thallium flux fluorescence; hits give low values; B-score at 10 µM; P35561;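 active = fluorescence ratio B-score at or below minus 3 SD of library scores, with starting-brightness B-score within 2 SD, cut at about -4.2 in these data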;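 also: channel flux triggered by added potassium and thallium sulfate stimulus; B-score of peak minus minimum fluorescence over baseline after thallium stimulus; more negative B-score means stronger Kir2.1 block with less thallium influx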
KCNK3 block: human KCNK3 channel inhibition, primary screen; O14649; 340,000 compounds, 0.84% hits; B-score at 10 µM; CHO-KCNK3 thallium flux, FluxOR fluorescence; hits give low values;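 active = B-score under library mean minus 4 SD, starting fluorescence ratio at most library mean plus 5 SD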;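 also: more negative B-score means stronger inhibition of thallium flux through KCNK3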
Target sequence (O14649 whole entry, looked up): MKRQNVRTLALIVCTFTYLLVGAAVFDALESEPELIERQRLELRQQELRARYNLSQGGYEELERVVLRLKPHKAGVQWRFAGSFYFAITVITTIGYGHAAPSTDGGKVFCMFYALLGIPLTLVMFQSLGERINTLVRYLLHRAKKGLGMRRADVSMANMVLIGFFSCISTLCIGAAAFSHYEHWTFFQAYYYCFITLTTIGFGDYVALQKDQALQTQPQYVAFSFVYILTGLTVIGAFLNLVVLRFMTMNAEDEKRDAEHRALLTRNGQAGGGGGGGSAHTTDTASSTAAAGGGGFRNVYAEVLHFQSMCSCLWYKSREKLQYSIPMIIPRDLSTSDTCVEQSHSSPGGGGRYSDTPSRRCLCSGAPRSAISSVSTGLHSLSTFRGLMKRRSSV
KCNQ1 pot: human KCNQ1 channel potentiation or activation; CHO-K1 KCNQ1, thallium flux FluxOR fluorescence; hits give high values; 310,000 compounds, 0.35% hits; B-score at 10 µM;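 active = fluorescence ratio B-score, a plate-corrected score, at least three library SD, with initial intensity B-score within 5 SD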
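Schedule – 37 °C overnight plating, 90-min dark dye load, 20-min compound pretreatment · System – stable KCNQ1 CHO-K1 line · Probe or stimulus – thallium- and potassium-containing depolarizing buffer · Measured by – kinetic FluxOR fluorescence, 10 s baseline plus 110 s post-stimulus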
KCNQ1 inh: inhibitors of human KCNQ1 potassium channel; 310,000 compounds, 1.3% hits; P51787; CHO-K1 KCNQ1, FluxOR thallium flux fluorescence; hits give high values; B-score at 10 µM;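 active = compounds whose thallium flux B-score, printed positive for inhibition, exceeds three library SD while starting fluorescence stays within three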;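 also: channel opened by potassium depolarization with thallium stimulus after 20 min compound exposure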
KCNK9 block conf: confirmation of human KCNK9 potassium channel inhibitors; shares compounds with KCNK9 block; inhibition, % at 10 µM; 4,900 compounds, 43% hits; HEK293 KCNK9 cells, FluxOR thallium flux fluorescence;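 active = thallium signal inhibited by more than 5 SD of the compound-free buffer control wells, on both duplicate plates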;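 also: 0% = assay buffer control wells without compound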
Kir2-1 spec: tests whether KCNK9 modulators also affect mouse Kir2.1; shares compounds with KCNK9 block; inhibition, % at 10 µM; 4,900 compounds, 4% hits; AID 492993; Kir2.1 cells, FluxOR thallium flux fluorescence;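 active = thallium signal drop more than 5 SD beyond the mean of the no-compound control wells, seen in both duplicate plates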;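 also: signal is fluorescence rise after thallium addition divided by baseline fluorescence; plate controls were assay buffer only for no effect and full block by chlorpromazine control for full effect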
KCNK9 uninduced: non-induced cell nonspecific activity of KCNK9 modulators | inhibition, % at 10 µM | non-induced KCNK9-HEK293, FluxOR thallium flux | shares compounds with KCNK9 block | AID 492997 | 4,900 compounds, 40% hits;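 active = thallium signal drop beyond 5 SD of the untreated control mean, on both duplicate plates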;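 also: plate controls were buffer only IC0 wells for no effect and SID17386958 at its maximal inhibitory level for full effect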
Numbers without * were called inactive; i = inactive; . = no result shown. Rows were chosen to be rich in hits. Some 3.7% of all compounds tested hit in one or more screens of this group.

SMILES	KCNK9 block	hERG rescue	Kir21 inh	KCNK3 block	KCNQ1 pot	KCNQ1 inh	KCNK9 block conf	Kir2-1 spec	KCNK9 uninduced
CC(=O)NC(c1ccc(C(C)C)cc1)c1c(O)ccc2ccccc12 (centres undefined)	i	-2	-0.5	i	i	i	.	.	.
Cc1cc(C)n(-c2nnc(C)n2/N=C/c2cc(Br)ccc2OCc2ccccc2)n1	-8.6*	-14	0.48	i	i	i	41%*	i	i
CCN(CC)C(=O)CSc1nc(C)cc(C)c1C#N	i	-17	-0.09	i	i	i	.	.	.
Cc1sc2nc(CSc3ccccc3)nc(N3CCN(C)CC3)c2c1C	i	-19	-4.7*	i	i	i	i	i	30%*
CCOc1ccccc1C(C(=O)NC1CCCCC1)N(C(=O)c1csnn1)C1CC1 (centres undefined)	i	-12	1.4	i	i	i	.	.	.
COc1ccc(OC)c(NC(=O)c2ccc(-c3cccs3)cc2)c1	-13*	-5	0.48	i	i	i	66%*	i	35%*
O=C(N/N=C/c1cn(-c2ccccc2)nc1-c1cccs1)c1ccccc1F	-13*	-18	0.77	-9.1*	i	6*	56%*	i	30%*
CCc1ccc(N=C2NC(=O)/C(=C/c3cc(OC)c(O)c(OC)c3)S2)cc1	-8.8*	-11	-0.11	i	i	i	i	i	34%*
CC(=O)Nc1cccc(NC(=O)c2cccc(S(=O)(=O)N3CCN(Cc4ccccc4)CC3)c2)c1	i	-11	0.07	i	i	i	.	.	.
Cc1ccc(NC(=O)C(OC(=O)c2cnc(C)cn2)c2ccccc2)c([N+](=O)[O-])c1 (centres undefined)	i	-13	0.7	i	i	i	.	.	.
O=C(Oc1c(-c2ccccc2)c(=O)n2c3c(cccc13)CC2)c1ccc(F)cc1	i	-11	-0.46	i	i	i	.	.	.
C=CCN(C(=O)c1ccc2c(c1)nnn2C)c1ccccc1	i	-1	0.97	i	i	i	.	.	.
CN(C)c1nc(SCc2ccc(Cl)cc2)nc2c1CCCC2	-9.9*	-10	1.8	i	i	i	34%*	i	56%*
Cc1ccccc1CN1CCN(C(C)C(=O)NNC(=O)c2ccc(F)cc2)CC1 (centres undefined)	.	.	.	i	.	.	.	.	.
O=C(c1oc2ccccc2c1CSCc1ccccc1)N1CCN(c2ncccn2)CC1	-9.6*	-13	-0.13	i	i	i	23%*	i	i
CC(=O)c1ccc(NC(=O)COC(=O)/C=C/c2cccs2)cc1	.	.	.	i	.	.	.	.	.
CC(C)(C)NC(=O)N1c2ccccc2Sc2ccccc21	i	-6	-0.97	i	i	i	i	i	i
CCOc1ccccc1OCCOCCOc1c(Cl)cccc1Cl	-9*	-8	-3	i	i	i	i	i	38%*
C=CCc1cccc(CNn2cnnc2)c1O	i	-4	-0.32	i	i	i	.	.	.
CCCCOc1ccc(/C=N/NC(=O)c2csc(C)c2C)cc1	i	-3	0.83	i	i	i	i	i	i
O=c1[nH]c(NNC(=S)NCc2ccccc2)nc2c1C1(CCCCC1)Cc1ccccc1-2	i	-6	0.14	i	i	i	36%*	i	i
CCOc1cc(C(=O)OCC(=O)Nc2cccc(S(=O)(=O)NC3=NCCCCC3)c2)cc(OCC)c1OCC	.	.	.	i	.	.	.	.	.
CCOC(=O)Cn1c(=NC(=O)CSC(C)=O)sc2ccccc21	-8.2*	-12	-0.93	i	i	i	48%*	i	40%*
Cc1ccc(Sc2ccc(NC(=O)CCN3C(=O)NC4(CCCC4)C3=O)cc2)c(C)c1	.	.	.	i	.	.	.	.	.
O=C(CCc1ccccc1)N1CCCC(Nc2ccc(F)cc2)C1 (centres undefined)	i	-6	-0.66	i	i	i	i	i	i
SMILES	KCNK9 block	hERG rescue	Kir21 inh	KCNK3 block	KCNQ1 pot	KCNQ1 inh	KCNK9 block conf	Kir2-1 spec	KCNK9 uninduced
N#Cc1c(N2CCN(C(=O)c3ccccc3)CC2)nc(-c2ccccc2)c2c1CCCC2	i	-7	1.3	i	i	i	i	i	i
Cc1cc(S(=O)(=O)N2CCOCC2)ccc1NC(=O)c1ccc(F)cc1	i	-4	0.06	i	i	i	.	.	.
O=C(Nc1cccc(S(=O)(=O)N2CCCCCC2)c1)c1cc(=O)c2ccccc2o1	i	-11	0.11	i	i	i	.	.	.
CC(C)c1ccc(C2(C)NC(=O)N(CC(=O)N3CCN(C(=O)c4cccs4)CC3)C2=O)cc1 (centres undefined)	.	.	.	i	.	.	.	.	.
C=C(C(=O)c1ccccc1)C(c1ccccc1)C(C)C(=O)c1ccccc1 (centres undefined)	-12*	-8	-4.4*	i	i	i	73%*	i	44%*
Cc1onc(-c2c(F)cccc2Cl)c1C(=O)ONC(=O)c1ccccc1	i	-7	-1.2	i	i	i	.	.	.
COc1cccc(NC(=O)CN(C)C(=O)C23CC4CC(CC(Cl)(C4)C2)C3)c1	.	.	.	i	.	.	.	.	.
Cc1cc(NC(=O)COC(=O)c2nccnc2N)n(-c2ccccc2)n1	i	-14	2	i	i	i	.	.	.
COc1ccc(OC)c(Nc2cc(-c3ccccc3)nc(N)n2)c1	-8.2*	-11	0.01	.	i	i	32%*	i	i
CCN(Cc1ccccc1)C(c1ccc(Cl)cc1)c1nnnn1C(C)(C)C (centres undefined)	-10*	-3	0.87	i	i	i	59%*	i	54%*
O=C(NC(c1ccc(Cl)cc1)c1c(O)ccc2ccccc12)c1ccccc1 (centres undefined)	.	.	.	i	.	.	.	.	.
Cc1c(C(=O)O)cccc1-c1ccc(/C=N/Nc2ccc(Br)cc2)o1	i	-12	0.39	i	i	i	i	i	i

From PubChem
